The text below walks through data of ChEMBL document CHEMBL5252510, “A Novel Potent Oral Series of VEGFR2 Inhibitors Abrogate Tumor Growth by Inhibiting Angiogenesis” (J Med Chem, 2016).

For data set [1], the target named is Vascular endothelial growth factor receptor 2 (Mus musculus, UniProt P35918). In words: Inhibition of mouse recombinant GST-fused VEGFR2 kinase domain expressed in baculovirus expression system using poly-Glu-Tyr (4:1) as substrate measured after 10 mins in presence of gamma-[33P]-ATP by scintillation counting analysis. The gist of the method: (§1)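 GST-fused kinase domains were expressed in baculovirus and purified on glutathione-Sepharose. 10 min at ambient temperature, stopped with EDTA. Filter binding and scintillation counting. IC50 by linear regression of percent inhibition.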
Chain of Vascular endothelial growth factor receptor 2 (Mus musculus, UniProt P35918) (P35918 whole entry, the tested form may be a part): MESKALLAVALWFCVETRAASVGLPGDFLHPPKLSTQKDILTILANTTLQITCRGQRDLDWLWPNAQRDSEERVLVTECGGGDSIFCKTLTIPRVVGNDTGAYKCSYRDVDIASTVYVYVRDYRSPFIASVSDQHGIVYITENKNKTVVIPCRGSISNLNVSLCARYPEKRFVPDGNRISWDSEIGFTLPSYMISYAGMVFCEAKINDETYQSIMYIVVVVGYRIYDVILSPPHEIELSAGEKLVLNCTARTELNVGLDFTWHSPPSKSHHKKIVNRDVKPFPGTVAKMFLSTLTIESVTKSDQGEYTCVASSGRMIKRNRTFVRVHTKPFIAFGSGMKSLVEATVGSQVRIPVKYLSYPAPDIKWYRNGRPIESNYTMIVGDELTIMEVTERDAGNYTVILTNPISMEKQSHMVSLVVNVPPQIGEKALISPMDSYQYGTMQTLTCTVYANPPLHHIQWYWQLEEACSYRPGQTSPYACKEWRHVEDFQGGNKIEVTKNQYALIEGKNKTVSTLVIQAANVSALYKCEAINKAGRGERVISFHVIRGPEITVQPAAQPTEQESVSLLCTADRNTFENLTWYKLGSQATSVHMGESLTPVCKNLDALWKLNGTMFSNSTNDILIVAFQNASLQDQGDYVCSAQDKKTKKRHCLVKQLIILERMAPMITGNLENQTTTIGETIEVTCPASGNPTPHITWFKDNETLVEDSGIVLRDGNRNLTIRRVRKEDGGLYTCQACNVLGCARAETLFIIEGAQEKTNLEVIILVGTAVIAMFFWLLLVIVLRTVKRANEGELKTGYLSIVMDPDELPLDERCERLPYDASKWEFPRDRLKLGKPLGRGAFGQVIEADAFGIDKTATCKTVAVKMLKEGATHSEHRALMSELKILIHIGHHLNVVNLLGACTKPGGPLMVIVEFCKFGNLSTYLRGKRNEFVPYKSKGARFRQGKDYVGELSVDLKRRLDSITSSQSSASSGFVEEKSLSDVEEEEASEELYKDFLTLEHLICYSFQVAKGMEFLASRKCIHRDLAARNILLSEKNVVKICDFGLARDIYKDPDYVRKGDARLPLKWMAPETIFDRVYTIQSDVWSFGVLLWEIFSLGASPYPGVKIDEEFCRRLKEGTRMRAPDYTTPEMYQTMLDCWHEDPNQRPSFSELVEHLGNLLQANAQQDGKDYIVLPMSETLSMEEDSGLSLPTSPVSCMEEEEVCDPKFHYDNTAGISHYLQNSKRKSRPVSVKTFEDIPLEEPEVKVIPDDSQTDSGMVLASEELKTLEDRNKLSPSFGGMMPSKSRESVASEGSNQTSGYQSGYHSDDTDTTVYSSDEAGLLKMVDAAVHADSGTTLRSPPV

Data set [2] can be described thus: Toxicity in C57BL/6jNpa mouse harbouring mouse B16-BL6 cells assessed as effect on body weight at 3 mg/kg, po qd administered started on day 7 post implantation measured after 21 days. It is filed as organism-based. Particulars: in vivo, 504 h, time 7-21 day. A digest of the protocol: (§2)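 B16/BL6 melanoma cells (50000) injected intradermally into dorsal pinna of both ears of female mice (18–20 g). Randomized on day 7 into groups of 5-6 by primary tumor size, then dosed orally once daily for 14 days in PEG300 or PEG200. Sacrificed day 21; blood analysed directly for platelets, red and white cell counts, hematocrit. Body and spleen weight recorded versus healthy naive mouse.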

For data set [3], the system named is BaF3. Briefly: Antiproliferative activity against mouse BaF3 cells assessed as cell growth inhibition measured after 72 hrs by Alamar Blue assay. The following applies: BaF3, 72 h. (In general: Resazurin is reduced to fluorescent resorufin, in cell work by metabolically active cells.)
For data set [4], the system named is Mus musculus. In words: Protection against VEGF-induced vessel extravasation in FVB mouse at 3 mg/kg pre-administrated for 2 to 48 hrs followed by evans-blue administration for 30 mins and measured 30 mins after dog VEGF164 addition. The data set is classed as functional, organism-based. Particulars: time 3-49 hrs. A digest of the protocol: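 Female FVB mice (18–20 g), 3–4 per group. Oral 3 mg/kg at 48, 24 or 8 h before sacrifice. Evans blue 0.5 % (200 µl) given i.v. in the tail vein. 30 min later, 2 µL dog VEGF164 (10 ng/µL) injected intradermally into the ear pinna. Dye extravasation quantified by a computer-assisted system.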

The subject of data set [5] is Mus musculus. In words: Anti-angiogenesis activity in FVB mouse model assessed as inhibition of VEGF-induced tissue weight at 0.3 mg/kg, po qd treated for 4 to 6 hrs prior to chamber implantation and continuing for 4 days measured after 24 hrs post last dose. The data set is classed as functional, organism-based. Particulars: time 5.0 day. A digest of the protocol:
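Female FVB mice (18-20 g), porous chambers with VEGF (2 μg/mL) in 0.8 % w/v agar containing heparin 20 U/mL implanted s.c. in flank; compound p.o. once daily in 100 % PEG200 (5 mL/kg) from 4-6 h before implantation for 4 days; tissue removed 24 h after last dose, weighed, lysate assayed for TIE-2 by sandwich ELISA; n=6 per dose, mean ± SEM.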

Data set [6] deals with Vascular endothelial growth factor receptor 2 (Homo sapiens, UniProt P35968). Briefly: Inhibition of VEGF-induced human VEGFR2 autophosphorylation expressed in HUVEC cells measured after 2 hrs by chemiluminescence assay. The data set is classed as cell-based.
Data set [7] concerns the target Vascular endothelial growth factor receptor 1 (Homo sapiens, UniProt P17948). Briefly: Inhibition of human recombinant GST-fused VEGFR1 kinase domain transphosphorylation expressed in baculovirus expression system using poly-Glu-Tyr (4:1) as substrate measured after 10 mins in presence of gamma-[33P]-ATP by scintillation counting analysis. The gist of the method: as §1

Data set [8] in a line: Toxicity in C57BL/6jNpa mouse harbouring mouse B16-BL6 cells assessed as effect on spleen weight at 3 mg/kg, po qd administered started on day 7 post implantation measured after 21 days. The following applies: in vivo, 504 h, time 7-21 day. It is filed as organism-based. A digest of the protocol: as §2
Data set [9] concerns the target Insulin-like growth factor 1 receptor (Homo sapiens, UniProt P08069). Briefly: Inhibition of IGF1R (unknown origin) autophosphorylation expressed in […] by ELISA-based assay. It is filed as cell-based. A digest of the protocol:
(§3)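 Cells were stimulated with the respective ligand. Receptor tyrosine kinase autophosphorylation in the presence of compound was quantified by ELISA.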

Data set [10] addresses Receptor tyrosine-protein kinase erbB-2 (Homo sapiens, UniProt P04626). Briefly: Inhibition of ERBB2 (unknown origin) autophosphorylation expressed in human BT-474 cells by ELISA-based assay. The data set is classed as cell-based. A digest of the protocol: as §3
On the technique in general: An ELISA detects its analyte on a solid surface through an enzyme-linked reagent.

For data set [11], the target named is Proto-oncogene tyrosine-protein kinase receptor Ret (Homo sapiens, UniProt P07949). Briefly: Inhibition of human recombinant GST-fused RET expressed in baculovirus expression system using poly-Glu-Tyr (4:1) as substrate measured after 10 mins in presence of gamma-[33P]-ATP by scintillation counting analysis. The gist of the method: as §1
A short description of data set [12]: Toxicity in C57BL/6jNpa mouse harbouring mouse B16-BL6 cells assessed as effect on animal well-being at 3 mg/kg, po qd administered started on day 7 post implantation measured after 21 days. It is filed as organism-based. Particulars: in vivo, 504 h, time 7-21 day. A digest of the protocol: (§4)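 Female C57BL/6JNpa mice received 50000 B16/BL6 cells intradermally in both ear pinnae. Randomized on day 7 into groups of 5–6, then dosed 3 mg/kg p.o. daily in PEG200/PEG300 for 14 days. Behavior and well-being were observed. On day 21, blood was analysed for platelet, red and white cell counts and hematocrit.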

The test system of data set [13] is BaF3. Briefly: Antiproliferative activity against mouse BaF3 cells expressing Tel-IGF-1R assessed as cell growth inhibition measured after 72 hrs by Alamar Blue assay. The following applies: BaF3, 72 h.
The target in another data set is Insulin receptor (Homo sapiens, UniProt P06213). Briefly: Inhibition of INSR (unknown origin) autophosphorylation expressed in […] by ELISA-based assay. It is filed as cell-based. A digest of the protocol: as §3
The target in data set [14] is Vascular endothelial growth factor receptor 3 (Homo sapiens, UniProt P35916). In words: Inhibition of human recombinant GST-fused VEGFR3 kinase domain transphosphorylation expressed in baculovirus expression system using poly-Glu-Tyr (4:1) as substrate measured after 10 mins in presence of gamma-[33P]-ATP by scintillation counting analysis. The gist of the method:
as §1

In data set [15] the test system is BaF3. Briefly: Antiproliferative activity against mouse BaF3 cells expressing Tel-FGFR3 assessed as cell growth inhibition measured after 72 hrs by Alamar Blue assay. The following applies: BaF3, 72 h.
Data set [16] is described as follows: Toxicity in C57BL/6jNpa mouse harbouring mouse B16-BL6 cells assessed as effect on animal behavior at 3 mg/kg, po qd administered started on day 7 post implantation measured after 21 days. It is filed as organism-based. Particulars: in vivo, 504 h, time 7-21 day. A digest of the protocol: as §4
Another data set deals with B16-BL6. In words: Antitumor activity against mouse B16-BL6 cells implanted in C57BL/6jNpa mouse assessed as reduction in TIE-2 levels metastases lysate of at 3 mg/kg, po qd administered started on day 7 post implantation measured after 21 days by ELISA analysis. The data set is classed as functional, organism-based. Particulars: time 7-21 day. The gist of the method: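 Female C57BL/6JNpa mice, 50000 B16/BL6 cells intradermally in both ear pinnae; primary tumor area (mm²) imaged days 7, 14, 21; randomized day 7 into groups of 5-6, oral dosing in PEG200 or PEG300 vehicle daily (or every 2 days) for 14 days; day 21 cervical lymph nodes weighed, metastasis lysates assayed for TIE-2 by ELISA; T/C ratios.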

Data set [17] is described as follows: Volume of distribution at steady state in Sprague-Dawley rat at 3 mg/kg, iv measured upto 24 hrs by HPLC/UV analysis. The data set is classed as ADME, organism-based. Particulars: in vivo, read-out: Vdss. A digest of the protocol:
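Female Sprague Dawley rats, 8 weeks, jugular vein and femoral artery catheters, 96 h recovery. IV 3 mg/kg in ethanol/NMP/PEG400/D5W (10/10/50/30), n=2.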

The nature of data set [18]: Half life in Sprague-Dawley rat at 50 mg/kg, po measured upto 24 hrs by HPLC/UV analysis. It is filed as ADME, organism-based. Particulars: in vivo. The gist of the method:
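Female Sprague Dawley rats, 8 weeks old, catheterized. Oral suspension in 0.5 % carboxymethyl cellulose at 50 mg/kg, n=3. Bioavailability taken against 3 mg/kg iv. Plasma sampled 5 min–24 h. Cmax and AUC(0–∞) dose-normalized.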

Molecules are shown by their SMILES. Active and inactive are the calls of the source.

Chain of Vascular endothelial growth factor receptor 1 (P17948 whole entry, the tested form may be a part): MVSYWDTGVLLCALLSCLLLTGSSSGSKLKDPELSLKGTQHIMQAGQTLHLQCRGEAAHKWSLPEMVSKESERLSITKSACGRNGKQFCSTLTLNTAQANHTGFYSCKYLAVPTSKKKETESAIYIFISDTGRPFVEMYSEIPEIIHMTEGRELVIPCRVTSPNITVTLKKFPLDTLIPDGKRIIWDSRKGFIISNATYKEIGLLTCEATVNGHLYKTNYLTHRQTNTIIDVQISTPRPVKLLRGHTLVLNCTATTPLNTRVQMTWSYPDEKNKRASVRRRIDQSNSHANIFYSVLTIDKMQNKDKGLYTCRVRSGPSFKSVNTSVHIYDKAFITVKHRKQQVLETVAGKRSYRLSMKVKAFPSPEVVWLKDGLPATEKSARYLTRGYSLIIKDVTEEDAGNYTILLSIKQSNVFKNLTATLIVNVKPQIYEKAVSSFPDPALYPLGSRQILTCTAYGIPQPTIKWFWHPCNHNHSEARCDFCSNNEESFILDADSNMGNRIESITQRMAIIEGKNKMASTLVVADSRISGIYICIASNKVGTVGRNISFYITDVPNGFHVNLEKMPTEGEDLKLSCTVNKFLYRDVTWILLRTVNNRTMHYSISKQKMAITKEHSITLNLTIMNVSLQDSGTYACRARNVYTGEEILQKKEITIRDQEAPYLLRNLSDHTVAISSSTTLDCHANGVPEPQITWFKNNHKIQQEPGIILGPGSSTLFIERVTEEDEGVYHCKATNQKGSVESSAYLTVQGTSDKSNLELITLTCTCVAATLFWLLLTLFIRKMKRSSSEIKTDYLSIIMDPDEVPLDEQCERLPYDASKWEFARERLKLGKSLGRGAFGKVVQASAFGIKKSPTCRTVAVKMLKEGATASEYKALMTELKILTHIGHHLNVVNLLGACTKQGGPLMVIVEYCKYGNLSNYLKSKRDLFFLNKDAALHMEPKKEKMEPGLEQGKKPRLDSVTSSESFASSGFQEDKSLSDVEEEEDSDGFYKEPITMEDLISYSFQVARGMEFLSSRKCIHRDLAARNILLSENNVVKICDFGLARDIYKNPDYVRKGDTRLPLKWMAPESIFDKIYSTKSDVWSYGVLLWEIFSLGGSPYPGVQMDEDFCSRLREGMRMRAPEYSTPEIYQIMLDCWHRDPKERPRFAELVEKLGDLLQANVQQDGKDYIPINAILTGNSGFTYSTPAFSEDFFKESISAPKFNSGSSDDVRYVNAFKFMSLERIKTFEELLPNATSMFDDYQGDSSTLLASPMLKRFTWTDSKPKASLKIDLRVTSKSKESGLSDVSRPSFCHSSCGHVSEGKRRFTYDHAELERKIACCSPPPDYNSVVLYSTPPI
Chain of Vascular endothelial growth factor receptor 3 (P35916 whole entry, the tested form may be a part): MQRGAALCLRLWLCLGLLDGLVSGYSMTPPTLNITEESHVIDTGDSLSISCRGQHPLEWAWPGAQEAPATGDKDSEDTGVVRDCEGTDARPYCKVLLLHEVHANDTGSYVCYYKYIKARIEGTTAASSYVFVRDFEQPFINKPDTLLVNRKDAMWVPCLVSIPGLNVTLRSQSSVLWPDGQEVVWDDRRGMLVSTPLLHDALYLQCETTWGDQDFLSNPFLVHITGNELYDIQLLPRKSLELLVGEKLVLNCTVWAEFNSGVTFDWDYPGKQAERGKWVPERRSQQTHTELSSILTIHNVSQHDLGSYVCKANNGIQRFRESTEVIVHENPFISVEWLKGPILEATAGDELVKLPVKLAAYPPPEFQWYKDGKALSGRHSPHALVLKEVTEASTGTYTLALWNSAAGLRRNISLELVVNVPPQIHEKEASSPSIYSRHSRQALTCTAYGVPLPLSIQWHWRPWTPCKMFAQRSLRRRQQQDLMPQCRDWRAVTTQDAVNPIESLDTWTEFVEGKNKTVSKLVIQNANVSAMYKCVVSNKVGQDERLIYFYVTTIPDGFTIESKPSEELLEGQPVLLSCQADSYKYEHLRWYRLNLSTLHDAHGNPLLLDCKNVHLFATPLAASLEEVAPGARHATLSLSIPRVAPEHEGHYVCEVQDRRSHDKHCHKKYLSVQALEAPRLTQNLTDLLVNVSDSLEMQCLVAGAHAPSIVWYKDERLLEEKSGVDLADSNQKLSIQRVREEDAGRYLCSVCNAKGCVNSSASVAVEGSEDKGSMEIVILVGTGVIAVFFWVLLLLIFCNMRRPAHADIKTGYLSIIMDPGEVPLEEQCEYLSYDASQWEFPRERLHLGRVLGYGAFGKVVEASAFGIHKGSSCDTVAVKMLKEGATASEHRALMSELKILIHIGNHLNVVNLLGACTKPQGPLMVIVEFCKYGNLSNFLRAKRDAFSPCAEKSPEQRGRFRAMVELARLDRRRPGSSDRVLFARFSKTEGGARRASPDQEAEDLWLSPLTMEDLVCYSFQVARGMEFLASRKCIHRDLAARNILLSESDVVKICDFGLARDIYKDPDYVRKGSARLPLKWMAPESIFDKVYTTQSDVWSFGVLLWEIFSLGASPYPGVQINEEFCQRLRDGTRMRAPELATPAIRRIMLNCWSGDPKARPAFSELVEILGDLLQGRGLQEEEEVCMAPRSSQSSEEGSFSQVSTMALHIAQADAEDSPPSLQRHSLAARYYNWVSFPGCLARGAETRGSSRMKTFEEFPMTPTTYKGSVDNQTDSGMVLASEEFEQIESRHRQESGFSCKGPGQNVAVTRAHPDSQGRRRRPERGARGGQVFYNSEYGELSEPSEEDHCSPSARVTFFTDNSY

In general, IC50 refers to the concentration at which inhibition is half-maximal. In the case of `O=C(Nc1cccc(C(F)(F)F)c1)c1cccc2cc(Oc3cc(CO)ncn3)ccc12` [BFH-772], the IC50 is 1.5 µM in data set [1]; above 10 µM with BaF3 [3]; 0.003 µM in data set [6]; 1.7 µM in data set [7]; above 0.5 µM in [9]; above 0.5 µM in [10]. Besides, the IC50 is 7.2 µM with BaF3 [13], above 0.5 µM against Insulin receptor, 1.1 µM in data set [14] and 6.54 µM in the data set on BaF3 [15]. In addition, the Activity entry in data set [2], in [8], in [12] and in data set [16] was “Non-Toxic” each time. Besides, the outcome in the data set with Mus musculus [4] and in the data set on Mus musculus [5] was Active. Moreover, in data set [11], the inhibition result is “Active”.

Regarding `Nc1nccc(Oc2ccc3c(C(=O)Nc4cccc(C(F)(F)F)c4)cccc3c2)n1`, the IC50 in [1] was 0.165 µM; in the data set on BaF3 [3], above 10 µM; in [6], 0.0029 µM; in data set [7], 0.82 µM; in [9], above 0.5 µM; in [10], above 0.5 µM. In addition, the 50% inhibitory concentration (IC50) with BaF3 [13] was above 10 µM; at Insulin receptor, above 0.5 µM; in data set [14] it was 0.42 µM; in the data set with BaF3 [15], 8.27 µM. Moreover, the Activity result in data set [2], in data set [8], in data set [12] and in data set [16] was “Non-Toxic” each time. The outcome in the data set with B16-BL6 was Active. For the same molecule, the inhibition result in [11] is “Active”.

In the case of `Nc1cc(Oc2ccc3c(C(=O)Nc4ccc(F)c(C(F)(F)F)c4)cccc3c2)ncn1`, the concentration for half-maximal inhibition (IC50) in data set [1] is 0.125 µM; in the data set on BaF3 [3], above 10 µM; in data set [7], 0.333 µM; in the data set with BaF3 [13], above 10 µM; in data set [14], 0.235 µM; in the data set on BaF3 [15], 2.66 µM. The Activity entry in [2], in data set [8], in [12] and in [16] was “Non-Toxic” in each case. The Vd in data set [17] was 1.5 L/kg.

The half-life is the time needed for the level to fall by half in the phase considered. As to `Nc1nccc(Oc2ccc3c(C(=O)Nc4ccc(F)c(C(F)(F)F)c4)cccc3c2)n1`, the IC50 in data set [1] is 0.32 µM; with BaF3 [3] it was above 10 µM; in data set [7], 0.223 µM; in the data set on BaF3 [13] it was 8.9 µM; in data set [14], 0.177 µM; in the data set on BaF3 [15], 8.26 µM. In addition, the Activity result in data set [2], in data set [8], in [12] and in [16] was “Non-Toxic” throughout. In addition, the result in the data set on Mus musculus [4], with Mus musculus [5] and in the data set on B16-BL6 was Active. In addition, the half-life in [18] is 4.5 h. Further, in data set [17], the Vd amounted to 3.5 L/kg.

`Nc1cc(Oc2ccc3c(C(=O)Nc4cccc(C(F)(F)F)c4)cccc3c2)ncn1`: the half-inhibitory concentration (IC50) was 0.037 µM in [1]; above 10 µM with BaF3 [3]; 0.081 µM in [7]; above 10 µM with BaF3 [13]; 0.05 µM in [14]; 2.28 µM with BaF3 [15]. Also, the Activity result in data set [2], in [8], in [12] and in [16] was “Non-Toxic” throughout. In [18], the half-life was 10.1 h. For the same molecule, the Vd in data set [17] came out at 0.9 L/kg.
